Test results as given in ChEMBL document CHEMBL1926517, “C-terminal tetrapeptides inhibit Aβ42-induced neurotoxicity primarily through specific interaction at the N-terminus of Aβ42” (J Med Chem, 2011).
pIC50: −log10 of the molar value. Active and inactive are the calls of the source. The calls are words filed in the database; no cut-off is given here. Residues, ends and D or L forms follow the SMILES beside them.

Experiments:
PC-12 [1] = assay: Neuroprotective activity in rat PC12 cells assessed as inhibition of amyloid-beta (1 to 42)-induced cell death after 24 hrs by MTT assay; assay type: functional, cell-based; settings: for pIC50: PC-12, 24 h
In short: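 NGF-differentiated PC-12 cells (100 ng/mL, 48 h) were given 10 μM Aβ42 plus peptide at 1:1, 1:2, 1:5 and 1:10 ratios for 24 h, and read by MTT. Viability was scaled to 1 μM staurosporine full kill (100% loss), with NaOH-matched vehicle and medium as negative controls. IC50 from dose–response, ≥3 independent experiments × 6 replicates, mean ± SEM.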

PC-12 [2] = assay: Neuroprotective activity in rat PC12 cells assessed as inhibition of amyloid-beta (1 to 42)-induced cell death after 24 hrs by LDH release assay; assay type: functional, cell-based; settings: PC-12, 24 h
In short: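 PC-12 cells were differentiated with NGF (100 ng/mL, 48 h), then exposed to Aβ42 alone or Aβ42:peptide mixtures at 1:1, 1:2, 1:5 and 1:10 ratios. Cell death was measured by LDH release (membrane integrity kit). IC50 was taken from the dose–response, ≥3 independent experiments with 6 replicates each, mean ± SEM.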

[3] = Binding affinity to amyloid beta (1 to 42) Try residue at position 1 assessed as change in fluorescence intensity using C-terminus acetylated compound
In short: (§1)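 HFIP-pretreated Aβ42 or its Y-substituted analogue (5 μM nominal) was mixed with tetrapeptide (50 μM nominal), taken up in 60 mM NaOH (10% of volume), then diluted with 10 mM sodium phosphate pH 7.4 and spun briefly. Exact concentrations were set afterwards by AAA. Read-out: excitation 280 nm, emission 290–400 nm at 22°C, ≥10 immediate scans. Buffer-subtracted area per micromole was normalized to the analogue alone. Four independent experiments.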

[4] = Binding affinity to amyloid beta (1 to 42) Try residue at position 20 assessed as change in fluorescence intensity
In short: (§2)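 Aβ42 or Y-substituted analogue (5 μM final) mixed with tetrapeptide (50 μM final), HFIP-pretreated, dissolved in 60 mM NaOH (10% of volume) then diluted in 10 mM sodium phosphate pH 7.4. Spun 5,000 g 1 min, concentration confirmed post facto by AAA. Excitation 280 nm, emission 290–400 nm, 22°C, ≥10 scans of ~1 min right after preparation. Buffer subtracted, area under curve normalized to peptide alone. Four independent experiments, mean ± SEM.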

[5] = Binding affinity to amyloid beta (1 to 42) Try residue at position 1 assessed as change in fluorescence intensity using N-terminus amidated compound; in short: as §1
[6] = Binding affinity to amyloid beta (1 to 42) Try residue at position 1 assessed as change in fluorescence intensity; in short: as §1
[7] = Binding affinity to amyloid beta (1 to 42) Try residue at position 30 assessed as change in fluorescence intensity using N-terminus amidated compound; in short: as §1
[8] = Binding affinity to amyloid beta (1 to 42) Try residue at position 30 assessed as change in fluorescence intensity; in short: as §2
PC-12 [9] = assay: Neuroprotective activity in rat PC12 cells assessed as inhibition of staurosporine-induced cell death after 24 hrs by MTT assay
PC-12 [10] = assay: Neuroprotective activity in rat PC12 cells assessed as inhibition of alamethicin-induced cell death after 24 hrs by MTT assay; assay type: functional, cell-based
In short: (§3)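 NGF-differentiated PC-12 cells (100 ng/mL, 48 h) treated 24 h with α-synuclein (15 μM) or alamethicin (4 μM), alone or with a range of tetrapeptide concentrations. MTT read-out. Mean ± SEM of ≥3 independent experiments, 5 replicates per point.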

[11] = Binding affinity to wild type amyloid beta (1 to 42) assessed as change in fluorescence intensity; in short: as §2
[12] = Binding affinity to amyloid beta (1 to 42) Try residue at position 42 assessed as change in fluorescence intensity; in short: as §2
PC-12 [13] = assay: Neuroprotective activity in rat PC12 cells assessed as inhibition of alpha-synuclein-induced cell death after 24 hrs by MTT assay; assay type: functional, cell-based; in short: as §3
PC-12 [14] = assay: Neuroprotective activity in rat PC12 cells assessed as inhibition of staurosporine-induced cell death after 24 hrs by MTT assay; assay type: functional, cell-based
In short: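 Differentiated PC-12 cells (NGF 100 ng/mL, 48 h) exposed to 0.2 μM staurosporine, with or without varying tetrapeptide concentrations, for 24 h. Viability was read by MTT. Mean ± SEM, ≥3 independent experiments with 5 replicates per point.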

[15] = Binding affinity to amyloid beta (1 to 42) assessed as change in fluorescence intensity using C-terminus acetylated compound; in short: as §1
[16] = Cytotoxicity against rat PC12 cells assessed as cell viability at 1 uM after 24 hrs by MTT assay; assay type: cell-based, PC-12; settings: read-out: Activity

CC[C@H](C)[C@H](NC(=O)[C@@H](NC(=O)[C@@H](N)C(C)C)C(C)C)C(=O)N[C@@H](C)C(N)=O (H-VVIA-NH2)
Activity (PC-12 [1]): Dose-dependent effect | pIC50 (PC-12 [1]): 4.55 | pIC50 (PC-12 [2]): 4.52

CC[C@H](C)[C@H](NC(=O)[C@H](C)N)C(=O)N[C@H](C(=O)N[C@H](C(=O)O)C(C)C)C(C)C (H-AIVV-OH)
Activity (PC-12 [1]): Dose-dependent effect

CC[C@H](C)[C@H](NC(=O)[C@@H](NC(=O)[C@H](C)N)C(C)C)C(=O)N[C@@H](C)C(=O)O (H-AVIA-OH)
Activity (PC-12 [1]): Dose-dependent effect | pIC50 (PC-12 [1]): 4.28 | pIC50 (PC-12 [2]): 4.66

CC[C@H](C)[C@H](NC(=O)[C@@H](NC(=O)[C@@H](N)C(C)C)C(C)C)C(=O)N[C@@H](C)C(=O)O
Flu intensity [3]: 48% | Activity [4]: inactive | Activity (PC-12 [1]): Dose-dependent effect | pIC50 (PC-12 [1]): 4.68 | Flu intensity [5]: 62% | Flu intensity [6]: 117% | Flu intensity [7]: 24% | Activity [8]: inactive | Activity (PC-12 [9]): inactive | Activity (PC-12 [10]): inactive | Activity [11]: inactive | Activity [12]: inactive | Activity (PC-12 [13]): inactive | Activity (PC-12 [14]): inactive | Flu intensity [15]: 19%

CC[C@H](C)[C@H](NC(=O)[C@H](C)N)C(=O)N[C@H](C(=O)N[C@H](C(N)=O)C(C)C)C(C)C (H-AIVV-NH2)
Activity (PC-12 [1]): Dose-dependent effect

CC[C@H](C)[C@H](NC(=O)[C@H](C)NC(=O)[C@@H](N)C(C)C)C(=O)N[C@@H](C)C(=O)O (H-VAIA-OH)
Activity (PC-12 [1]): Dose-dependent effect | pIC50 (PC-12 [1]): 4.82 | pIC50 (PC-12 [2]): 4.85

CN[C@@H]1C[C@H]2O[C@@](C)([C@@H]1OC)n1c3ccccc3c3c4c(c5c6ccccc6n2c5c31)C(=O)NC4 [STAUROSPORINE]
viability at 24 h, 1 µM [16]: 100%
